The list is not random: actives were taken first. Their share in the collection is about 9.6%.
PMI activator: activators of human phosphomannose isomerase; purified human PMI, coupled resazurin fluorescence, 20 min; hits give high values; 1 = vehicle control, 0 substrate-free wells; activation factor at 20 µM; 190,000 compounds, 0.005% hits; AID 1214;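 active means activation factor of 2 or more at 20 µM, relative to plate controls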
Target sequence (P34949 whole entry, looked up): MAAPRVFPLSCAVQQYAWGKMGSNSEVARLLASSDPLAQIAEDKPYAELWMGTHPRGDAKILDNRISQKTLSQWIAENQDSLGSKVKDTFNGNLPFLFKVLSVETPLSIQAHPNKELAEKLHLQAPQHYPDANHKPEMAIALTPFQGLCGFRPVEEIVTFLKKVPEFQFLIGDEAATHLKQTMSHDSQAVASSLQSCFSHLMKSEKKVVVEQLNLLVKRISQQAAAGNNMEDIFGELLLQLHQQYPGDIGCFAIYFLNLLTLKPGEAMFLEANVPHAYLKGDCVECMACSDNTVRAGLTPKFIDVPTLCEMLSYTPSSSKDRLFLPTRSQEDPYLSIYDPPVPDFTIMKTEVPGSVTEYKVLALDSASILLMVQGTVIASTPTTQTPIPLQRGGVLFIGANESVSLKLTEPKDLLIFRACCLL
HCT116 bCat-KO: beta-catenin-lacking colon tumor cell growth suppression. HCT116 beta-catenin knockout viability, CellTiter-Glo, 60 h; hits give low values. viability, % at 10 µM. 140,000 compounds, 1.5% hits. AID 818;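 active means viability at or under a set limit, the compound median less 4 SD, cut at about 6% in these data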;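 further: 0% = Hyamine 1622 control at 20 µM and 100% = untreated cell control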
PMI act satM6P: increases human PMI activity with near-saturating mannose 6-phosphate. AID 1216. 190,000 compounds, 0.34% hits. coupled PMI enzyme assay, resazurin fluorescence, 20 min; hits give high values; 1 = untreated enzyme, 0 = substrate-free blank. activation factor at 20 µM. P34949;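 active means activation factor of 2 or more at 20 µM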
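Material: human phosphomannose isomerase with PGI, G6PDH, diaphorase coupling enzymes. Quantity: 15 ng/mL PMI. Medium: HEPES pH 7.4 buffer with MgCl2 and Tween-20. Reagent: Near-saturating mannose-6-phosphate, 1.0 mM. Compound: 20 µM single dose. Times: enzyme reaction with compound 20 min at room temperature. Detection: resorufin fluorescence at Ex 544/Em 590 nm.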
PTEN del growth: growth suppressors of cells with PTEN tumor suppressor deletion. HCT116 PTEN-null viability, CellTiter-Glo, 60 h; hits give low values. viability, % at 10 µM. 140,000 compounds, 1.2% hits. AID 827;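 active means viability at or below a set limit, 4 SD under the median of all tested compounds, cut at about 3.7% in these data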;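 further: PTEN knockout HCT116 line with beta catenin targeted HCT116 as companion control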
L major viab: Leishmania major promastigote growth inhibition; Leishmania major promastigotes, resazurin fluorescence viability; inhibition, % at 10 µM; 200,000 compounds, 9% hits; in the data active means inhibition above about 50%;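 further: promastigotes grown with compound for 44 hours at 28 °C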
An asterisk follows results filed as active; / = no result shown.

SMILES | PMI activator | HCT116 bCat-KO | PMI act satM6P | PTEN del growth | L major viab
O=C(NC(=S)Nc1ccc(S(=O)(=O)Nc2nccs2)cc1)c1cccc(F)c1 | 1 | 91 | 1.1 | 90 | -10
O=C(c1cccc(-c2ccc(O)cc2)c1)N1CCN(c2ccc(F)cc2)CC1 | 1 | / | 0.9 | / | -10
CCC(C)N1C(=O)C2C(C(=O)Nc3cccc(OC)c3)C3C=CC2(O3)C1C(=O)NC1CCCCC1C (stereo not drawn) | 1 | 98 | 0.9 | 101 | -1
CCN1CCCC1CNC(=O)C(=O)Nc1ccccc1 (stereo not drawn) | 1.1 | / | 1.1 | / | -5
CC1CCN(CCCNC(=O)c2ccc(Cn3c(=S)[nH]c4ccc(Br)cc4c3=O)cc2)CC1 | 1.1 | / | 1 | / | 99*
COc1cccc(/C=N/NC(=O)CSc2ccccc2C)c1OC | 0.9 | 107 | 0.9 | 104 | -7
CCCCn1c(NC(=O)c2ccccc2)nc2ccccc21 | 1.2 | 17 | 1 | 12 | 96*
CCOC(=O)c1cnc(-n2nc(C)cc2C)nc1NNc1nc(-c2ccccc2)cc(-c2ccccc2)n1 | 1 | 4.5* | 1.2 | 4 | 100*
CCN(C(=O)CSc1nc2cc(C(F)(F)F)ccc2n1Cc1ccccc1)C1CCS(=O)(=O)C1 (stereo not drawn) | 0.8 | 58 | 0.9 | 64 | 98*
Oc1c(C(c2ccccn2)N2CCC(Cc3ccccc3)CC2)cc(Cl)c2cccnc12 (stereo not drawn) | 0.8 | / | 0.4 | / | 99*
OC(CN1CCN(c2ccccc2)CC1)c1c[nH]c2ccccc12 (stereo not drawn) | 1 | 86 | 1 | 79 | 4
COc1ccc(S(=O)(=O)N2CCOCC2)cc1NC(=O)CCc1c[nH]c2ccccc12 | 0.9 | / | 0.8 | / | 20
COc1ccc(NC(=O)c2ccc(=O)[nH]c2)cc1S(=O)(=O)N1CCCCC1 | 1 | 93 | 1 | 97 | 56*
CCC(=O)Nc1nc(-c2ccc3c(c2)CC(C)N3S(C)(=O)=O)cs1 (stereo not drawn) | 0.9 | / | 0.9 | / | -1
CC(=O)Nc1cc([N+](=O)[O-])ccc1N1CCOCC1 | 1 | / | 1 | / | 8
O=C(/C=C/c1ccc(Cl)cc1)NCc1ccco1 | 1 | 98 | 1 | 98 | 51*
COc1cccc(CNC(=O)CCC2CCCN(C(=O)c3ccc(OC)o3)C2)c1 (stereo not drawn) | 1.1 | / | 1.1 | / | -6
CC(=O)Nc1ccc(NC(=O)CSc2ccc(C)cc2)cc1 | 1 | 101 | 1 | 111 | -4
CC(C)NCC(O)COC1C2CC3CC(C2)CC1C3 (stereo not drawn) | 0.9 | / | 1.2 | / | 3
CNCCCOc1cccc(Oc2ccccc2)c1 | 1 | / | 1.1 | / | 99*
CC1Cc2ccccc2N1CC(=O)NC(=O)NCc1ccccc1 (stereo not drawn) | 1 | / | 0.9 | / | 63*
COc1ccc(S(=O)(=O)Nc2ccccc2-c2nnn(CC(=O)Nc3ccccc3OC)n2)cc1 | 0.9 | 53 | 1 | 40 | 98*
CC1CN(c2nc3ccccc3nc2C(C#N)C(=O)OC2CCCCC2)CC(C)O1 (stereo not drawn) | 1 | 88 | 1 | 81 | 64*
O=C(Nc1ccc(F)cc1)NC1CCCCC1 | 1 | 104 | 1.1 | 106 | 1
O=C(CSc1nnc(NC(=O)C2CC2)s1)NCc1ccco1 | 0.9 | 90 | 0.9 | 90 | 59*
SMILES | PMI activator | HCT116 bCat-KO | PMI act satM6P | PTEN del growth | L major viab
Cc1[nH]n2c(=O)c3c(nc2c1-c1ccc(Cl)cc1)CCC3 | 1 | 15 | 0.9 | 16 | 99*
Nc1c(C(=O)NCCc2ccc(Cl)cc2)sc2ccc(S(=O)(=O)N3CCCCC3)cc12 | 0.8 | 48 | 0.9 | 58 | 83*
N#Cc1ccc(/C=C/C(=O)c2ccc3c(c2)OCO3)cc1 | 1 | / | 0.9 | / | 40
Nc1nc(N)c(N=Nc2ccc(Cl)cc2)c(=O)[nH]1 | 1 | / | 1 | / | -6
COc1ccc2c(C)cc(Sc3nnnn3-c3ccccc3)nc2c1 | 0.9 | 95 | 0.9 | 92 | 49
O=C(CN(c1ccc(F)cc1)S(=O)(=O)c1ccc2c(c1)OCCO2)NCc1ccccn1 | 0.9 | 100 | 1 | 94 | 23
CCOC(=O)C1CCC(CN(Cc2ccccc2C)S(=O)(=O)c2ccc([N+](=O)[O-])cc2)CC1 (stereo not drawn) | 1 | 71 | 0.9 | 64 | 86*
CCCN1CCN(CCCNC(=O)C2CCCN(c3nc4ccc(OCC)cc4s3)C2)CC1 (stereo not drawn) | 1 | 94 | 1 | 102 | 64*
O/C(=C\c1nc2ccccc2nc1/C=C(\O)c1ccccc1)c1ccccc1 | 1.3 | / | 0.8 | / | 98*
COc1cccc(C(c2sc3nc(C)nn3c2O)N2CCC3(CC2)OCCO3)c1 (stereo not drawn) | 0.9 | 92 | 1 | 100 | -5
COc1ccc(Cn2c(=O)[nH]c3cc(C(=O)NC4CCCC4)ccc3c2=O)cc1 | 1 | / | 1 | / | -1
COc1ccc(CN2C(=O)CC(C(=O)NCCc3ccc(S(N)(=O)=O)cc3)SC2=Nc2ccccc2)cc1 (stereo not drawn) | 0.9 | / | 0.9 | / | -4
Cc1cc(Oc2ccc(=O)n(C)n2)nc(=S)[nH]1 | 0.9 | / | 0.9 | / | -1
O=C(CN(C1CC1)S(=O)(=O)c1ccc(S(=O)(=O)NC2CCCCC2)cc1)Nc1ccccc1 | 0.8 | 62 | 0.8 | 66 | 100*
CN1CCN(c2nc(-c3ccc(Cl)s3)cs2)CC1 | 1 | / | 1 | / | 85*
COc1ccc(NC2=CC(=O)CC(c3ccccc3)C2)cc1 (stereo not drawn) | 0.9 | / | 0.9 | / | -7
Cc1nc2c3ccccc3n(Cc3ccccc3F)c2s1 | 0.9 | 65 | 0.7 | 69 | 56*
COc1ccc(N=C2C(=Nc3ccc(OC)cc3)N(c3ccc(OC)cc3)C(=S)N2c2ccccc2)cc1 | 0.8 | 94 | 0.8 | 98 | 19
COc1cc(C(C(=O)NC2CCCCC2)N(C(=O)Cc2c[nH]c3ccccc23)c2ccc(C)cc2)cc(OC)c1OC (stereo not drawn) | 0.8 | 54 | 0.9 | 57 | 90*
Cc1cccc(NC(=O)CSc2ccc(C(N)=O)cc2[N+](=O)[O-])c1C | 1.2 | 89 | 1.1 | 91 | 49
O=Cc1cccn1-c1ccc(O)cc1 | / | / | / | / | -10
CCN(CCC(=O)Nc1cc([N+](=O)[O-])ccc1OC)Cc1ccccc1 | 1 | 75 | 1.1 | 73 | 67*
C(=C\c1ccco1)/C1=NN(c2ccccc2)C(c2ccco2)C1 (stereo not drawn) | 1.6 | 77 | 2.2* | 65 | 7
CCOc1ccc(C(C)=O)cc1CSc1nnnn1-c1ccc(O)cc1 | 1 | / | 1 | / | 60*
O=C(CSc1cccc[n+]1[O-])CSc1cccc[n+]1[O-] | 1.1 | / | 1 | / | 99*
CC(C)(C)C(=O)Nc1cc(NC(=O)C(C)(C)C)cc(C(=O)Nc2cc(C(=O)O)cc(C(=O)O)c2)c1 | 1.1 | 90 | 1 | 100 | -5
NC(=O)NC(=O)COC(=O)CC12CC3CC(CC(C3)C1)C2 | 1 | / | 1 | / | -7
O=C1NC(=NCc2ccccc2)S/C1=C/c1ccc(O)cc1 | 1 | 45 | 1 | 43 | 63*
CC1C/C(=N\NC(=S)NC(C)C)CC(C)(C)C1 (stereo not drawn) | 1.1 | 86 | 1.1 | 102 | 100*

From PubChem
